From ChEMBL document CHEMBL3784963, “Synthesis, cytotoxic activity evaluation and HQSAR study of novel isosteviol derivatives as potential anticancer agents” (Eur J Med Chem, 2016) come the findings set out here.

Type in all cases: functional, cell-based
Assay [1] in a line: Cytotoxicity against human HCT116 cells assessed as growth inhibition after 72 hrs by MTT assay. As to conditions: HCT-116, 72 h. The procedure, abridged:
(§1)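 MTT cytotoxicity assay on three human cancer cell lines: HCT-116 (colon carcinoma), HGC-27 (gastric carcinoma) and JEKO-1 (mantle cell lymphoma).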
(Tetrazolium assays rely on reduction of a dye to a coloured formazan, in cell work by metabolically active cells.)

Assay [2] can be described thus: Cytotoxicity against human HGC27 cells assessed as growth inhibition after 72 hrs by MTT assay. As to conditions: HGC-27, 72 h. The procedure, abridged: as §1
A short description of assay [3]: Cytotoxicity against human JeKo1 cells assessed as growth inhibition after 72 hrs by MTT assay. As to conditions: JeKo-1, 72 h. The procedure, abridged:
as §1

What is called IC50 is the concentration that inhibits the measured activity by half. Take `CCOC(=O)[C@]1(C)CCC[C@@]2(C)[C@@H]3CC[C@@]4(C)C[C@]3(CC[C@@H]21)[C@H](CO)[C@H]4NC(=S)Nc1ccc(F)cc1`: the IC50 in assay [1] was determined as 4.76 µM; in assay [2], 4.92 µM; in assay [3], 23.7 µM.
`C=C[C@]12CC[C@H]3[C@@](C)(CCC[C@@]3(C)C(=O)OCC)[C@@H]1CC[C@](C)(CN=C=S)C2`: the IC50 in assay [1] is 4.14 µM; in assay [2], 11.5 µM; in assay [3], 5.43 µM.
On to `C=C[C@]12CC[C@H]3[C@@](C)(CCC[C@@]3(C)C(=O)OCC)[C@@H]1CC[C@](C)(CNC(=S)Nc1ccccc1)C2`, for which the half-maximal inhibitory concentration (IC50) worked out at 3.47 µM in assay [1], 6.69 µM in assay [2] and 2.77 µM in assay [3].
As to `CCOC(=O)[C@]1(C)CCC[C@@]2(C)[C@@H]3CC[C@@]4(C)C[C@]3(CC[C@@H]21)[C@H](CO)[C@H]4NC(=S)Nc1cccc(C)c1`, the IC50 in assay [1] is 4.63 µM; in assay [2], 4.36 µM; in assay [3], 20.8 µM.
The matching figures for `CCOC(=O)[C@]1(C)CCC[C@@]2(C)[C@@H]3CC[C@@]4(C)C[C@]3(CC[C@@H]21)[C@H](CO)[C@H]4NC(=S)Nc1ccccc1[N+](=O)[O-]`: 11.7 µM, 22.8 µM and 26.9 µM.
Turning to `CCOC(=O)[C@]1(C)CCC[C@@]2(C)[C@@H]3CC[C@@]4(C)C[C@]3(CC[C@@H]21)[C@H](CO)[C@H]4NC(=S)Nc1cccc(Br)c1`, the IC50 in assay [1] turned out to be 4.17 µM; in assay [2] it was 9.15 µM; in assay [3], 27.3 µM.
The matching figures for `CCOC(=O)[C@]1(C)CCC[C@@]2(C)[C@@H]3CC[C@@]4(C)C[C@]3(CC[C@@H]21)[C@H](CO)[C@@H]4N`: 4.9 µM, 7.25 µM and 2.47 µM.
For the molecule `CCOC(=O)[C@]1(C)CCC[C@@]2(C)[C@@H]3CC[C@@]4(C)C[C@]3(CC[C@@H]21)[C@H](CO)[C@H]4NC(C)=O`, the IC50 in assay [1] was determined as 15.2 µM; in assay [2], 18 µM; in assay [3], 62 µM.
For `CCOC(=O)[C@]1(C)CCC[C@@]2(C)[C@@H]3CC[C@@]4(C)C[C@]3(CC[C@@H]21)C[C@H]4N=C=S`, the figures for the IC50 in assay [1], in assay [2] and in assay [3] were 6.96 µM, 11.6 µM and 38.3 µM, respectively.
Turning to `CCOC(=O)[C@]1(C)CCC[C@@]2(C)[C@@H]3CC[C@@]4(C)C[C@]3(CC[C@@H]21)[C@H](CO)[C@H]4NC(=S)Nc1ccc(OC)cc1`, the IC50 was found to be 4.57 µM in assay [1], 7.72 µM in assay [2] and 40.3 µM in assay [3].
For the molecule `CCOC(=O)[C@]1(C)CCC[C@@]2(C)[C@@H]3CC[C@@]4(C)C[C@]3(CC[C@@H]21)[C@H](CO)[C@H]4NC(=S)Nc1cccc(Cl)c1`, the IC50 in assay [1] is 2.75 µM; in assay [2], 5.46 µM; in assay [3], 20.5 µM.
For `CCOC(=O)[C@]1(C)CCC[C@@]2(C)[C@@H]3CC[C@@]4(C)C[C@]3(CC[C@@H]21)C[C@H]4NC(=S)Nc1ccccc1`, the results for the IC50 in assay [1], in assay [2] and in assay [3] were 8.66 µM, 13.8 µM and 21.5 µM, respectively.
`CCOC(=O)[C@]1(C)CCC[C@@]2(C)[C@@H]3CC[C@@]4(C)C[C@]3(CC[C@@H]21)[C@H](CO)[C@H]4NC(=S)Nc1ccc(C)cc1`: the values for the IC50 in assay [1], in assay [2] and in assay [3] were 5.62 µM, 5.53 µM and 30.2 µM, respectively.
As to `CCOC(=O)[C@]1(C)CCC[C@@]2(C)[C@@H]3CC[C@@]4(C)C[C@]3(CC[C@@H]21)C[C@H]4NC(=S)NC1CCCCC1`, the figures for the IC50 in assay [1], in assay [2] and in assay [3] were 82.6 µM, 92.2 µM and 94.8 µM, respectively.
Take `CCOC(=O)[C@]1(C)CCC[C@@]2(C)[C@@H]3CC[C@@]4(C)C[C@]3(CC[C@@H]21)[C@H](CO)[C@H]4NC(=S)Nc1ccccc1`: the IC50 in assay [1] was 5.79 µM; in assay [2] it was 5.16 µM; in assay [3] it was 27.3 µM.
The matching figures for `CCOC(=O)[C@]1(C)CCC[C@@]2(C)[C@@H]3CC[C@@]4(C)C[C@]3(CC[C@@H]21)[C@H](CO)[C@H]4NC(=S)Nc1ccccc1C`: 4.78 µM, 5.04 µM and 24.7 µM.
With `CCOC(=O)[C@]1(C)CCC[C@@]2(C)[C@@H]3CC[C@@]4(C)C[C@]3(CC[C@@H]21)C[C@H]4NC(=S)NNC(=O)c1ccccc1`, the IC50 came out at 15.1 µM in assay [1], 26.2 µM in assay [2] and 56.8 µM in assay [3].
For the molecule `CCOC(=O)[C@]1(C)CCC[C@@]2(C)[C@@H]3CC[C@@]4(C)C[C@]3(CC[C@@H]21)[C@H](CO)[C@H]4NC(=S)Nc1ccc([N+](=O)[O-])cc1`, the IC50 was determined as 1.45 µM in assay [1], 2.35 µM in assay [2] and 3.54 µM in assay [3].
The matching figures for `CCOC(=O)[C@]1(C)CCC[C@@]2(C)[C@@H]3CC[C@@]4(C)C[C@]3(CC[C@@H]21)[C@H](CO)[C@H]4N`: 4.89 µM, 5.83 µM and 3.54 µM.
For `CCOC(=O)[C@]1(C)CCC[C@@]2(C)[C@@H]3CC[C@@]4(C)C[C@]3(CC[C@@H]21)[C@H](CO)[C@H]4NC(=S)Nc1cccc([N+](=O)[O-])c1`, the IC50 in assay [1] turned out to be 1.88 µM; in assay [2] it was 2.38 µM; in assay [3], 5.26 µM.
`CCOC(=O)[C@]1(C)CCC[C@@]2(C)[C@@H]3CC[C@@]4(C)C[C@]3(CC[C@@H]21)[C@H](CO)[C@H]4NC(=S)Nc1ccccc1Br`: the IC50 in assay [1] amounted to 20.9 µM; in assay [2] it was 15.6 µM; in assay [3] it was 14 µM.
The matching figures for `CCOC(=O)[C@]1(C)CCC[C@@]2(C)[C@@H]3CC[C@@]4(C)C[C@]3(CC[C@@H]21)[C@H](CO)[C@H]4NC(=S)Nc1cccc(F)c1`: 4.91 µM, 4.98 µM and 28.9 µM.
The matching figures for `CCOC(=O)[C@]1(C)CCC[C@@]2(C)[C@@H]3CC[C@@]4(C)C[C@]3(CC[C@@H]21)[C@H](CO)[C@H]4NC(=S)Nc1cccc(OC)c1`: 3.84 µM, 7.21 µM and 31.9 µM.
On to `CCOC(=O)[C@]1(C)CCC[C@@]2(C)[C@@H]3CC[C@@]4(C)C[C@]3(CC[C@@H]21)C[C@H]4N`, for which the IC50 in assay [1] came to 5.08 µM; in assay [2], 2.6 µM; in assay [3], 2.2 µM.
Turning to `CCOC(=O)[C@]1(C)CCC[C@@]2(C)[C@@H]3CC[C@@]4(C)C[C@]3(CC[C@@H]21)[C@H](CO)[C@H]4NC(=S)Nc1ccc(Br)cc1`, the IC50 in assay [1] is 2.21 µM; in assay [2], 2.98 µM; in assay [3], 6.73 µM.
As to `CCOC(=O)[C@]1(C)CCC[C@@]2(C)[C@@H]3CC[C@@]4(C)C[C@]3(CC[C@@H]21)[C@H](CO)[C@H]4NC(=S)Nc1ccccc1Cl`, the figures for the IC50 in assay [1], in assay [2] and in assay [3] were 7.23 µM, 8.98 µM and 40.7 µM, respectively.
Consider `CCOC(=O)[C@]1(C)CCC[C@@]2(C)[C@@H]3CC[C@@]4(C)C[C@]3(CC[C@@H]21)[C@H](COC(C)=O)[C@H]4NC(C)=O`, for which the IC50 in assay [1] came to 20.1 µM; in assay [2] it was 20.5 µM; in assay [3] it was 60.6 µM.
For the molecule `CCOC(=O)[C@]1(C)CCC[C@@]2(C)[C@@H]3CC[C@@]4(C)C[C@]3(CC[C@@H]21)[C@H](CO)[C@H]4NC(=S)Nc1ccccc1F`, the IC50 in assay [1] stood at 4.85 µM; in assay [2], 7.38 µM; in assay [3], 35.7 µM.
Take `CCOC(=O)[C@]1(C)CCC[C@@]2(C)[C@@H]3CC[C@@]4(C)C[C@]3(CC[C@@H]21)[C@H](CO)[C@H]4NC(=S)Nc1c(C)cccc1C`: the IC50 came out at 4.54 µM in assay [1], 8.9 µM in assay [2] and 21.1 µM in assay [3].
For `CCOC(=O)[C@]1(C)CCC[C@@]2(C)[C@@H]3CC[C@@]4(C)C[C@]3(CC[C@@H]21)[C@H](CO)[C@H]4NC(=S)Nc1ccccc1OC`, the IC50 in assay [1] worked out at 5.4 µM; in assay [2] it was 9.02 µM; in assay [3], 28.3 µM.
Turning to `CCOC(=O)[C@]1(C)CCC[C@@]2(C)[C@@H]3CC[C@@]4(C)C[C@]3(CC[C@@H]21)[C@H](CO)[C@H]4NC(=S)Nc1ccc(Cl)cc1`, the IC50 stood at 4.41 µM in assay [1], 3.33 µM in assay [2] and 5.76 µM in assay [3].
As to `CCOC(=O)[C@]1(C)CCC[C@@]2(C)[C@@H]3CC[C@@]4(C)C[C@]3(CC[C@@H]21)[C@H](CO)[C@H]4NC(=S)Nc1ccc(Cl)cc1Cl`, the IC50 worked out at 4.02 µM in assay [1], 4.78 µM in assay [2] and 27.3 µM in assay [3].
The matching figures for `CCOC(=O)[C@]1(C)CCC[C@@]2(C)[C@@H]3CC[C@@]4(C)C[C@]3(CC[C@@H]21)[C@H](CO)[C@H]4N=C=S`: 4.45 µM, 7.7 µM and 30.1 µM.
Turning to `CCOC(=O)[C@]1(C)CCC[C@@]2(C)[C@@H]3CC[C@@]4(C)C[C@]3(CC[C@@H]21)C[C@H]4NC(=S)N[C@@H](C)c1ccccc1`, the IC50 stood at 6.63 µM in assay [1], 18.2 µM in assay [2] and 15.2 µM in assay [3].
In the case of `C=C[C@]12CC[C@H]3[C@@](C)(CCC[C@@]3(C)C(=O)OCC)[C@@H]1CC[C@](C)(CN)C2`, the figures for the IC50 in assay [1], in assay [2] and in assay [3] were 2.46 µM, 3.02 µM and 2.16 µM, respectively.
The matching figures for `C[C@@]12CC[C@@H]3[C@@](CC[C@H]4[C@@]3(C)CCC[C@@]4(C)C(=O)O)(CC1=O)C2` [ISOSTEVIOL]: more than 100 µM, more than 100 µM and more than 100 µM.
